SMILES strings stand for the structures.

The target in series [1] is T1, Amine oxidase [flavin-containing] A (Homo sapiens, UniProt P21397).
T1 sequence (P21397 whole entry): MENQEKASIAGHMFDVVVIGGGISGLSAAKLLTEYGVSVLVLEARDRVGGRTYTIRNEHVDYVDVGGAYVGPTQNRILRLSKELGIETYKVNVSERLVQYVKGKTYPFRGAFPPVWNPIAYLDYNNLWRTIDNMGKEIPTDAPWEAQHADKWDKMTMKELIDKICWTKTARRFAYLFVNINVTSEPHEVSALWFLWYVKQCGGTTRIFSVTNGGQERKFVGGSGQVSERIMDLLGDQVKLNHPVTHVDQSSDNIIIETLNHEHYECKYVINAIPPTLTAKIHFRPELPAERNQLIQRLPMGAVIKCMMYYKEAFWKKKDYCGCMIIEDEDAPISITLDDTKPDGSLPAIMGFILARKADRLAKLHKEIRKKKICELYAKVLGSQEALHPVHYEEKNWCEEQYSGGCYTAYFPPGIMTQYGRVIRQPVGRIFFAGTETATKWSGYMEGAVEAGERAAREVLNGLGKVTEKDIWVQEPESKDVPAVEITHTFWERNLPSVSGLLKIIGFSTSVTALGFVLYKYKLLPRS
The series can be described thus: Inhibition of recombinant human MAO-A expressed in baculovirus infected BTI insect cells using tyramine as substrate pretreated for 30 mins followed by substrate addition incubated for 30 mins measured at 5 mins interval by horse-radish peroxidase/amplex red-based fluorometric method. Put shortly:
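Recombinant hMAO-A (0.5 U/mL stock) or hMAO-B (0.64 U/mL stock) in phosphate buffer, preincubated with inhibitor (solutions 10^-3 to 10^-9 M in 2% DMSO) for 30 min at 37°C. Background-subtracted against DMSO control; quadruplicate.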

The subject of series [2] is Salmonella typhimurium. As to the kind of experiment: Genotoxicity in Salmonella typhimurium TA100 assessed as increase in number of revertants at 5 mg/ml in presence of aroclor-1254-induced Sprague-Dawley rat liver microsomal S9 fraction by Ames-MPF assay relative to baseline. It counts as toxicity. The note with it: salmonella enterica subsp. enterica serovar typhimurium, microsomes. Put shortly: (§1)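 AmesMPF 98/100 fluctuation format with S. typhimurium TA98 (frameshift) and TA100 (base-pair substitution), run with and without S9. Compounds were made up in DMSO at 0.156–5 mg/mL, six levels; solvent control was 4% DMSO. With S9, positive controls were 2-aminoanthracene at 1 µg/mL (TA98) and 2.5 µg/mL (TA100). Wells turned yellow by pH drop were scored positive. Fold over baseline is mean positive wells divided by (zero-dose mean + 1 SD). Student's t-test, p<0.05.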

The species named for the next series is Homo sapiens. As to the kind of experiment: Selectivity index, ratio of IC50 for recombinant human MAO-A expressed in baculovirus infected BTI insect cells to IC50 for recombinant human MAO-B expressed in baculovirus infected BTI insect cells. Put shortly:
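Selectivity index calculated as IC50(MAO-A)/IC50(MAO-B), with both IC50 values from the fluorometric tyramine/HRP/Amplex Red inhibition assay.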

Series [3] concerns the target T2, Amine oxidase [flavin-containing] B (Homo sapiens, UniProt P27338).
T2 sequence (P27338 whole entry): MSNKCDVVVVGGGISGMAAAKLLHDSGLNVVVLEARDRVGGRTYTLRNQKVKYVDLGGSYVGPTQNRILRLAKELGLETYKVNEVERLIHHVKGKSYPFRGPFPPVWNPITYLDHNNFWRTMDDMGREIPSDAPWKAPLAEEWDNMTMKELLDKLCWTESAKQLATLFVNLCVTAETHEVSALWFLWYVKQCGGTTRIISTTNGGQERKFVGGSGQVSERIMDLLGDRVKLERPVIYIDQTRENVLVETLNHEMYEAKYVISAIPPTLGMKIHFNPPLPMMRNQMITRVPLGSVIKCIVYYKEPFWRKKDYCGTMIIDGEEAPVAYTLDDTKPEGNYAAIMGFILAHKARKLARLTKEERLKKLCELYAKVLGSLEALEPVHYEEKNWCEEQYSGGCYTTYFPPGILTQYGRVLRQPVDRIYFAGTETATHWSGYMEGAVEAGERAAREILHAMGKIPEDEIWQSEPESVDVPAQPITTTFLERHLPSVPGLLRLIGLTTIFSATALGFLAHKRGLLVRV
The series can be described thus: Non-competitive inhibition of recombinant human MAO-B expressed in baculovirus infected BTI insect cells using varying levels of tyramine as substrate pretreated for 30 mins followed by substrate addition measured for 30 mins by Line-weaver burk plot method. Put shortly:
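hMAO-B preincubated 30 min at 37°C with inhibitor at five concentrations. Working solution with tyramine at 20, 10, 5, 2.5, 1.25 and 0.625 µM then added, and fluorescence (Ex/Em 535/587 nm) followed for 30 min alongside an inhibitor-free run; quadruplicate. Inhibition type from Lineweaver-Burk plots; Ki from x-intercept of Vmax replotted against inhibitor concentration.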

Series [4] relates to Salmonella typhimurium. As to the kind of experiment: Genotoxicity in Salmonella typhimurium TA100 assessed as increase in number of revertants at 0.3125 mg/ml in absence of aroclor-1254-induced Sprague-Dawley rat liver microsomal S9 fraction by Ames-MPF assay relative to baseline. The format is toxicity. The following applies: salmonella enterica subsp. enterica serovar typhimurium, microsomes. Put shortly: as §1
(In general: Liver microsomes are vesicles of endoplasmic reticulum, rich in cytochrome P450 enzymes.)

Series [5] concerns Salmonella typhimurium. As to the kind of experiment: Genotoxicity in Salmonella typhimurium TA100 assessed as increase in number of revertants at 0.625 mg/ml in presence of aroclor-1254-induced Sprague-Dawley rat liver microsomal S9 fraction by Ames-MPF assay relative to baseline. It counts as toxicity. The following applies: salmonella enterica subsp. enterica serovar typhimurium, microsomes. Put shortly: as §1

Series [6] deals with Salmonella typhimurium. The series can be described thus: Genotoxicity in Salmonella typhimurium TA98 assessed as increase in number of revertants at 0.3125 mg/ml in presence of aroclor-1254-induced Sprague-Dawley rat liver microsomal S9 fraction by Ames-MPF assay relative to baseline. It counts as toxicity. The note with it: salmonella enterica subsp. enterica serovar typhimurium, microsomes. Put shortly:
as §1

Series [7] concerns Salmonella typhimurium. The series can be described thus: Genotoxicity in Salmonella typhimurium TA100 assessed as increase in number of revertants at 0.3125 mg/ml in presence of aroclor-1254-induced Sprague-Dawley rat liver microsomal S9 fraction by Ames-MPF assay relative to baseline. It counts as toxicity. The note with it: salmonella enterica subsp. enterica serovar typhimurium, microsomes. Put shortly:
as §1

By IC50 is commonly meant the midpoint of a concentration-inhibition curve. In general, Ki refers to the equilibrium dissociation constant of an inhibitor or competing ligand from its target. As for `C#CCn1c(-c2ccc(C(=O)N/N=C/c3cccnc3)cc2)nc2ccccc21`, the IC50 in series [1] turned out to be 9590 nM. The “fold change (FC)” value in the series with Salmonella typhimurium [2] stood at 0.07; with Salmonella typhimurium [4], 0.99; in the series on Salmonella typhimurium [5], 0.27; in the series with Salmonella typhimurium [6], 0.35; in the series with Salmonella typhimurium [7], 0.27. Besides, in the series filed under Homo sapiens, the Ratio IC50 turned out to be 128. Moreover, the Ki in series [3] was 150 to 151 nM.

`C#CCn1c(-c2ccc(C(=O)N/N=C/c3ccc(F)cc3)cc2)nc2ccccc21`: the IC50 in series [1] is 851 nM. For the same molecule, the “fold change (FC)” value came to 1.94 with Salmonella typhimurium [2]; 0.79 with Salmonella typhimurium [4]; 1.15 with Salmonella typhimurium [5]; 2.13 in the series with Salmonella typhimurium [6]; 0.49 with Salmonella typhimurium [7]. In the series listed under Homo sapiens, the Ratio IC50 was found to be 6.26.

The values above are taken from ChEMBL document CHEMBL4038273, “MAO enzymes inhibitory activity of new benzimidazole derivatives including hydrazone and propargyl side chains” (Eur J Med Chem, 2017).
